18 molecules from ChEMBL document CHEMBL5532650, “Discovery of an orally active nitrothiophene-based antitrypanosomal agent” (Eur J Med Chem, 2024) can be followed below.

Active and inactive are the calls of the source. The calls are words filed in the database; no cut-off is given here.

As a reminder, the inhibition is the share of the control response that was lost under treatment. The term EC50 denotes the concentration giving half of the maximal effect. One may read the CC50 as the concentration at which the toxic effect on the cells reaches its halfway point.

Data set [1] deals with Trypanosoma brucei rhodesiense. In words: Inhibition of Trypanosoma brucei rhodesiense MVAT4 strain Cathepsin-L expressed in Pichia pastoris at 10 uM relative to control. The procedure, abridged: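 Trypanosomal cathepsin L, expressed in Pichia pastoris and purified, was tested at 10 μM after 1 hour. The read-out was percentage inhibition, with E-64 as positive control.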

Data set [2] deals with Trypanosoma brucei brucei. In words: Antitrypanosomal activity against bloodstream forms of Trypanosoma brucei brucei strain 427 assessed as growth inhibition measured after 48 hrs by Alamar blue assay. The note with it: Trypanosoma brucei, 427, 48 h. The format is functional, organism-based. The method in brief: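 Bloodstream T. b. brucei 427 at 5 x 10^3 cells/well in supplemented HMI-9 with 10% FBS. Compounds in DMSO over 0.01–50 μM, triplicates. After 48 h exposure, Alamar blue was added for 4 h at 37°C. Fluorescence read at ex/em 530/590 nm; suramin was the positive control. EC50 = half-maximal trypanosomal viability.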
In general terms: Alamar Blue is a resazurin reagent that responds to reducing activity.

For the next data set, the system named is HepG2. Description: (§1) Cytotoxicity against human HepG2 cells assessed as cell growth measured after 72 hrs mby MTT assay. The following applies: hepg2, 72 h. The format is toxicity, cell-based. The procedure, abridged:
(§2)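 HepG2 in DMEM:F12 with 10% FBS were seeded at 5 x 10^5 cells/mL and allowed 18-24 h. Compounds in DMSO over 0.01–300 μM for 72 h. MTT was then added for 30 min, formazan dissolved in DMSO and absorbance read at 550 nm. Triplicates; SDS (10%) and podophyllotoxin were the controls. CC50 = half-maximal cellular viability.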
A general note: Formazan colour is commonly taken as a measure of viable cells.

The test system of data set [3] is Trypanosoma brucei rhodesiense. In words: Antitrypanosomal activity against bloodstream forms of Trypanosoma brucei rhodesiense STIB 900 assessed as growth inhibition incubated for 70 hrs followed by treated with resazurin 2 to 4 hrs by resazurin based fluorescence assay. The format is functional, organism-based. The method in brief:
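Bloodstream STIB 900 at 2x10^4 parasites/well in HMI-9 with 15% heat-inactivated horse serum. Eleven 3-fold dilutions spanned 100 to 0.002 μM. Plates ran 70 h at 37 °C in 5% CO2, then resazurin for 2–4 h. Fluorescence read at ex/em 536/588 nm; melarsoprol was the control.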

Data set [4] relates to Trypanosoma brucei gambiense. Description: Antitrypanosomal activity against bloodstream forms of Trypanosoma brucei gambiense 130R assessed as growth inhibition incubated for 68 hrs followed by treated with resazurin 4 to 6 hrs by resazurin based fluorescence assay. The class given is functional, organism-based. The procedure, abridged: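 Bloodstream 130R at 4x10^4 parasites/well in HMI-9 with 15% heat-inactivated fetal calf and 5% human serum. Eleven 3-fold dilutions spanned 100 to 0.002 μM. Plates ran 68 h at 37 °C in 5% CO2, then resazurin for 4–6 h. Fluorescence read at ex/em 536/588 nm; melarsoprol was the control.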

Data set [5] can be described thus: as §1. The format is toxicity, cell-based. The following applies: HepG2 cells. The method in brief:
as §2

The nature of data set [6]: Selectivity index, ratio of CC50 for cytotoxicity against human HepG2 cells to EC50 for Antitrypanosomal activity against bloodstream forms of Trypanosoma brucei gambiense 130R. The class given is toxicity, cell-based.
Data set [7] in a line: Selectivity index, ratio of CC50 for cytotoxicity against human HepG2 cells to EC50 for Antitrypanosomal activity against bloodstream forms of Trypanosoma brucei rhodesiense STIB 900. The class given is toxicity, cell-based.
A short description of data set [8]: Metabolic stability in mouse liver microsomes assessed as half life at 0.1 uM measured for every 15 mins by HPLC-MS/MS analysis. The format is ADME, Microsome. The note with it: 0.25 h.
Data set [9] is described as follows: Selectivity index, ratio of CC50 for cytotoxicity against human HepG2 cells to EC50 for Antitrypanosomal activity against bloodstream forms of Trypanosoma brucei brucei strain 427. The format is toxicity, cell-based. The following applies: read-out: Selectivity Index.
Data set [10] can be described thus: Metabolic stability in mouse liver S9 fraction assessed as half life at 0.1 uM measured for every 15 mins by HPLC-MS/MS analysis. The class given is ADME, subcellular. The following applies: s9, 0.25 h.

Take `CS(=O)(=O)CCCNC(=O)c1cccs1`: the inhibition result in data set [1] is “inactive”. In data set [2], the half-maximal effective concentration (EC50) was above 30000 nM. The CC50 in the data set with HepG2 is above 150000 nM.
In data set [1], `O=C(N[C@H](/C=C/S(=O)(=O)c1ccccc1)CCc1ccccc1)c1ccc([N+](=O)[O-])o1` showed an inhibition of 78.1%. For the same molecule, the EC50 in data set [3] amounted to 2730 nM; in data set [4], 70 nM; in [2], 110 nM. The 50% cytotoxic concentration (CC50) at 72 h in data set [5] was 5170 nM.
`O=C(N[C@H](/C=C/S(=O)(=O)c1ccccc1)CCc1ccccc1)c1cc(Cl)c([N+](=O)[O-])[nH]1` showed an inhibition in data set [1] of 26.7%. Also, in data set [2], the EC50 is 31200 nM. Also, the CC50 with HepG2 is above 160000 nM.
In the case of `O=C(NC/C=C/S(=O)(=O)c1ccccc1)c1ccc([N+](=O)[O-])s1`, the EC50 in data set [3] was 610 nM; in data set [4] it was 320 nM; in data set [2], 6350 nM. In addition, the CC50 in the data set with HepG2 was found to be 20400 nM.
Turning to `CNC(=O)/C=C/[C@H](CCc1ccccc1)NC(=O)c1ccc([N+](=O)[O-])o1`, the figures for the selectivity ratio in data set [6], in data set [7] and in data set [9] were 694, 298 and 139, respectively. Moreover, the inhibition in data set [1] was 54.8%. For the same molecule, the t1/2 was above 1 h in data set [8] and 0.3415 h in [10]. The EC50 in data set [3] was 140 nM; in data set [4], 60 nM; in data set [2], 300 nM. For the same molecule, in the data set with HepG2, the CC50 was determined as 41700 nM.
`Cc1ncc([N+](=O)[O-])n1CC(=O)N[C@H](/C=C/S(=O)(=O)c1ccccc1)CCc1ccccc1` gave an inhibition in [1] of 44.1%. In [2], the concentration giving a half-maximal response (EC50) was above 50000 nM. Also, the cytotoxic concentration (CC50) in the data set with HepG2 is above 300000 nM.
As to `Nc1nc(N)nc(Nc2ccc([As]3SCC(CO)S3)cc2)n1` (configuration not stated) [MELARSOPROL], the EC50 in data set [3] and in data set [4] was 10 nM in each case.
The molecule `CNC(=O)/C=C/CNC(=O)c1ccc([N+](=O)[O-])o1` returned an inhibition in data set [1] of 17%. Besides, the figures for the concentration giving a half-maximal response (EC50) in data set [3], in data set [4] and in data set [2] were 220 nM, 470 nM and 1690 nM, respectively. In addition, in the data set with HepG2, the CC50 is above 75000 nM.
Take `O=C(NC/C=C/S(=O)(=O)c1ccccc1)c1ccc([N+](=O)[O-])o1`: the inhibition in [1] stood at 17.7%. Besides, the selectivity ratio in data set [7] was 33.5; in data set [9], 60.6. The t1/2 was above 1 h in data set [8] and 0.2165 h in data set [10]. Besides, the EC50 in data set [3] is 1770 nM; in data set [4] it was 200 nM; in [2], 980 nM. Besides, the cytotoxic concentration (CC50) in the data set on HepG2 amounted to 59400 nM.
`CNC(=O)CCCNC(=O)c1ccc([N+](=O)[O-])s1`: the results for the selectivity ratio in data set [6], in data set [7] and in [9] were 37, 35.5 and 16.9, respectively. The inhibition entry in [1] is “inactive”. Besides, the values for the EC50 in [3], in [4] and in [2] were 1960 nM, 1880 nM and 4120 nM, respectively. For the same molecule, the CC50 with HepG2 was found to be 69500 nM.
The molecule `CS(=O)(=O)/C=C/CNC(=O)c1cccs1` displayed an inhibition in [1] of 23.6%. For the same molecule, the EC50 in data set [2] is above 30000 nM. For the same molecule, the half-maximal cytotoxic concentration (CC50) with HepG2 is above 300000 nM.
In data set [1], `CS(=O)(=O)CCCNC(=O)c1ccc([N+](=O)[O-])s1` came in with an inhibition of 11.1%. Besides, the selectivity ratio in data set [9] was found to be 76.4. For the same molecule, in data set [2], the concentration giving a half-maximal response (EC50) was 1290 nM. Further, the CC50 with HepG2 amounted to 98600 nM.
`CS(=O)(=O)/C=C/CNC(=O)c1ccc([N+](=O)[O-])o1`: the inhibition in data set [1] was 21.2%. Besides, in data set [8], the t1/2 was above 1 h. In addition, in data set [9], the selectivity ratio amounted to 49.5. For the same molecule, the 50% effective concentration (EC50) in data set [3] stood at 50 nM; in [4] it was 60 nM; in data set [2] it was 440 nM. For the same molecule, in the data set with HepG2, the CC50 was determined as 21800 nM.
In the case of `O=C(NC/C=C/S(=O)(=O)c1ccccc1)c1ccco1`, the inhibition in data set [1] worked out at 30.6%. Further, in [9], the selectivity ratio stood at 34. In data set [2], the concentration giving a half-maximal response (EC50) came out at 1950 nM. The CC50 in the data set on HepG2 turned out to be 66300 nM.
As for `O=C(NCCCS(=O)(=O)c1ccccc1)c1ccc([N+](=O)[O-])o1`, the inhibition in data set [1] was 15%. Also, the selectivity ratio in [9] amounted to 45. Moreover, the EC50 in [2] is 990 nM. Besides, the cytotoxic concentration (CC50) in the data set with HepG2 stood at 44600 nM.
Regarding `CS(=O)(=O)/C=C/CNC(=O)c1ccc([N+](=O)[O-])s1`, the figures for the selectivity ratio in data set [6], in data set [7] and in data set [9] were 395, 822 and 154, respectively. The molecule further yielded an inhibition in [1] of 23.2%. Moreover, the t1/2 in data set [8] and in [10] was above 1 h in each case. Besides, the 50% effective concentration (EC50) in [3] was 120 nM; in data set [4] it was 250 nM; in data set [2] it was 640 nM. Also, the CC50 with HepG2 came to 98600 nM.
Consider `CNC(=O)CCCNC(=O)c1cccs1`, for which the inhibition entry in [1] is “inactive”. Besides, in [2], the EC50 is above 30000 nM. In addition, the cytotoxic concentration (CC50) in the data set on HepG2 was above 300000 nM.
Regarding `CNC(=O)/C=C/[C@H](CCc1ccccc1)NC(=O)c1ccc([N+](=O)[O-])s1`, the selectivity ratio came out at 2000 in data set [6], 1500 in data set [7] and 333 in [9]. This molecule also yielded an inhibition in [1] of 58.4%. In addition, the t1/2 in data set [8] is above 1 h; in data set [10] it was 0.3248 h. Further, the EC50 stood at 40 nM in data set [3], 30 nM in [4] and 180 nM in data set [2]. For the same molecule, the CC50 in the data set on HepG2 is 60000 nM.
